In ChEMBL document CHEMBL3259516, “Structure-based design and synthesis of bicyclic fused-pyridines as MEK inhibitors” (Bioorg Med Chem Lett, 2014):

What was measured:
[1] = Plasma protein binding in human; format: ADME, cell-free; details: read-out: PPB (converted)
[2] = AUC in rat at 5 mg/kg, po; format: ADME, organism-based; parameters: dose 5 mg/kg, route oral; details: plasma
[3] = Cmax in rat at 5 mg/kg, po; format: ADME, organism-based; parameters: dose 5 mg/kg, route oral; details: in vivo
[4] = Oral bioavailability in beagle dog at 1 mg/kg; format: ADME, organism-based, Canis lupus familiaris; details: in vivo
[5] = Half life in rat at 5 mg/kg, po; format: ADME, organism-based; parameters: dose 5 mg/kg, route oral; details: in vivo
[6] = Clearance in human liver microsomes; format: ADME; details: read-out: CLH
[7] = Half life in beagle dog at 1 mg/kg, iv; format: ADME, organism-based, Canis lupus familiaris; parameters: dose 1 mg/kg, route intravenous; details: in vivo
[8] = Inhibition of CYP450 (unknown origin) up to 50 uM; format: ADME; details: human
COLO 205 = experiment: Antitumor activity against human COLO205 cells xenografted in mouse assessed as tumor growth inhibition at 3 mg/kg, po qd for 14 days relative to control; format: functional; details: COLO 205, 336 h, read-out: TGI
Summary of the method: (§1)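 Human colorectal Colo-205 xenografts in mice; test agent given by oral gavage at 3.0 mg/kg once daily for 14 days. Tumor growth inhibition scored relative to control, and body weight followed in all animals throughout the study.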

[9] = AUC in beagle dog at 1 mg/kg, iv; format: ADME, organism-based, Canis lupus familiaris; parameters: dose 1 mg/kg, route intravenous; details: plasma
Mus musculus = experiment: Toxicity in mouse xenografted with human COLO205 cells assessed as change in body weight at 3 mg/kg, po qd for 14 days; format: organism-based, COLO 205; parameters: dose 3 mg/kg, route oral; details: in vivo, 336 h; summary of the method: as §1
[10] = Clearance in rat liver microsomes; format: ADME; details: read-out: CLH
[11] = Cmax in beagle dog at 1 mg/kg, po; format: ADME, organism-based, Canis lupus familiaris; parameters: dose 1 mg/kg, route oral; details: in vivo
[12] = Half life in beagle dog at 1 mg/kg, po; format: ADME, organism-based, Canis lupus familiaris; parameters: dose 1 mg/kg, route oral; details: in vivo
[13] = AUC in beagle dog at 1 mg/kg, po; format: ADME, organism-based, Canis lupus familiaris; parameters: dose 1 mg/kg, route oral; details: plasma
[14] = molecular target: T1, Dual specificity mitogen-activated protein kinase kinase 1 (Homo sapiens, UniProt Q02750); experiment: Inhibition of MEK1 (unknown origin)
[15] = molecular target: T1, Dual specificity mitogen-activated protein kinase kinase 1; experiment: Inhibition of MEK1 in human COLO205 cells; format: cell-based, COLO 205

T1 sequence (Q02750 whole entry): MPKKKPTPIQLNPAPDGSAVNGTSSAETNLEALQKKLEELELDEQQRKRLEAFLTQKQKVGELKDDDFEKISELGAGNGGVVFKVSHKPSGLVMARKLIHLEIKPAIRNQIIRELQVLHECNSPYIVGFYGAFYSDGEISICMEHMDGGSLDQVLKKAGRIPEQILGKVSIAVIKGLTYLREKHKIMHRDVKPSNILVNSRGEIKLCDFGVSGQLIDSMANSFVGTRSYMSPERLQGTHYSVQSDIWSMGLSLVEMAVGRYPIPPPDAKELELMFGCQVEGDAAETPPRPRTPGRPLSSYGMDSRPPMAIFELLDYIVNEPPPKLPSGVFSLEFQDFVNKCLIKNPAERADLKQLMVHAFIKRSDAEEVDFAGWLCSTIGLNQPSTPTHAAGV

Row | fraction unbound [1] | AUC [2] [ng·h/mL] | Cmax [3] [ng/mL] | bioavailability [4] [%] | half-life [5] [h] | microsomal CLint [6] [µL/min/mg] | half-life [7] [h] | inhibition (INH) [8] | AUC [9] [ng·h/mL] | microsomal CLint [10] [µL/min/mg] | Cmax [11] [ng/mL] | half-life [12] [h] | AUC [13] [ng·h/mL] | IC50 [14] [nM] | IC50 [15] [nM] | SMILES | inhibition in vivo at 3 mg/kg (COLO 205) [%] | Activity (Mus musculus)
1 | 0.033 | 4890 | 1080 | 43 | 5.56 | 1.25 | 3.11 | Not Active | 1190 | 2.38 | 117 | 4.88 | 510 |  |  | O=c1c2c(Nc3ccc(I)cc3F)cncc2cnn1C[C@H](O)CO | 59.5 | Non-toxic
2 |  |  |  |  |  |  |  |  |  |  |  |  |  | > 1000 |  | O=C(NC[C@H](O)CO)c1ncncc1Nc1ccccc1F |  | 
3 |  |  |  |  |  |  |  |  |  |  |  |  |  | 1.79 | 6.92 | Cn1c(=O)c(F)c(Nc2ccc(I)cc2F)c2c(=O)n(C[C@@H](O)CO)cnc21 [TAK-733] |  | 
